System: MS2 coat protein
Experiment: apparent Kd, MS2 coat protein; higher = weaker binding; RNA-MaP array; FMN 200 µM where present
In short: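 Apparent Kd: the median of filtered binding-curve fits from single clusters. Designs were transcribed on Illumina sequencing-chip clusters by stalled E. coli RNA polymerase and titrated with SNAP-549-labelled MS2 coat protein from 0.7 or 1.5 nM, doubling to 3 µM, in 100 mM Tris-HCl pH 7.5, 80 mM KCl, 4 mM MgCl2, BSA, DTT, yeast tRNA and Tween-20. Each series ran without and then with constant ligand, and green signal was normalised to red-channel RNA signal and control-cluster median Fmax.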

[1] = designed as: OFF switch for flavin mononucleotide, no ligand
[2] = ligand present: flavin mononucleotide, designed as: OFF switch for flavin mononucleotide
[3] = designed as: ON switch for flavin mononucleotide, no ligand
[4] = ligand present: flavin mononucleotide, designed as: ON switch for flavin mononucleotide

| Sequence | apparent Kd [1] | apparent Kd [2] | apparent Kd [3] | apparent Kd [4] |
| --- | --- | --- | --- | --- |
| CGCUAAGAGAACUAUUAGAGAAGACAUGAGGAUCACCCAUGUAGAAGGACAACGGAAUAAACGUUGUAGGAUAUACACUUAGCG | 22.6 nM | 17 nM | – | – |
| AUAUAAAUAUAGGAUAUCGAAUUUAUUAAUUAUCGAGAAGGAUAAACAUGAGGAUCACCCAUGUGGUAUCAUGG | 366 nM | 336 nM | – | – |
| AGUCAGAGCAGAGGAUAUAUACAUGAGGAUCACCCAUGUGACUGACUACGCUAGAAAUAGCGUGUAUAGAAGGCUGCUCUGACA | 40.2 nM | 96.4 nM | – | – |
| AACAAUCUAUCUGAGGAUAUCAUGAAAAAAACAUGAGGAUCACCCAUGUGCAGGAAAACUGCAUAUGAGAAGGCAGAUAGAUUGA | – | – | 702 nM | 27 nM |
| GGGUACCUGACAUGAGGAUCACCCAUGUCGUGCCUCUGCGGCAAGGAUAUGAUCGCUCGUGUAGGUCAGAAGGUGCCGUUGUUA | – | – | 66.2 nM | 6.7 nM |
| AAAUAAAGCAGUGUGGUAAGAUCACAUGAGGAUCACCCAUGUAAGGAUAUCUGUCCUAAAAGGACAGAGAAGGUACGUCACUGC | 18.9 nM | 79.6 nM | – | – |
| UGUUUUUUGGGAGGAUAUGUAAAUUUAAACAUGAGGAUCACCCAUGUGGAUCACCCAUGUAGAUAAUAGAAGGCCCUUUUUUUU | 55.3 nM | 36.5 nM | – | – |
| UAUAUAUAGUAAGGAUAUGUAUUAAUUUUAGAAACAGAAGGUACUGACAUGAGGAUCACCCAUGUUUUAGUGUGGGCAUGUAGA | 98.3 nM | 147 nM | – | – |
| AAAUAAACUACGAAGAUAUCCUCACAUGAGGAUCACCCAUGUCAGGAUAUUUGUCCUAAAAGGACAGAGAAGGGACAUCGUAGA | 5.15 nM | 11.4 nM | – | – |
| ACAAGAUCAGGAUAUACAUGAGGAUCACCCAUGUUUAUCAAAAAAAAACUUUCUUUAUGUAGAAGGGAUCUUGU | 13.8 nM | 13.6 nM | – | – |
| GUAGCAUACGGAGGAUAUUCAUACCGGAAACGGACAUGAGGAUCACCCAUGUGGCGAAAGCCUUGGGAGAAGGCCGUAUGCUAC | – | – | 671 nM | 21.9 nM |
| GCUGCAUAGGCAGGAUAUGCAAUAAUUCGAAUAAAAUAUAACGAAUUAACAUGAGGAUCACCCAUGUAGAAGGGCCUGUGCAGU | 18.4 nM | 16 nM | – | – |
| GGUGUACAUGAGGAUCACCCAUGUCGACCGCUCACAGGAUAUUUAAUACAAACUGGUAGCGGAGAAGGGUGAGGAA | – | – | 295 nM | 312 nM |
| UGGUCAUCAUCAGGAUAUUAACAUGGGCUACAUUAAGAAGGGAUAGUGAGAUACGAACUGAAACAUGAGGAUCACCCAUGUUGU | – | – | 105 nM | 51.9 nM |
| CCUUCACAUGAGGAUCACCCAUGUCCUAGUCCGUCAGGAUAUAGCCCGCAUCCGCUGUGGCUAGAAGGGACUGCUG | – | – | 141 nM | 235 nM |
| AAUCCGUCACAUGAGGAUCACCCAUGUGACCCUACUAUUGGACAGGAUAUCCAAGGGUCGAAGCGGGAGAAGGGUCACAAUGGG | – | – | 32.5 nM | 51.9 nM |
| GGAUAGGACAGAGGAUAUACAGAUAGGAUCUACUAUCAAACAUUCCUGACAUGAGGAUCACCCAUGUAGAAGGCUGUCCUAUCG | 22.7 nM | 75.4 nM | – | – |
| CUGGUCUAUGUAGGAUAUGGUGUAUAUGUAUUACCAGAAGGACAUGAGGAUCACCCAUGUGUCGUGGUAUGAGUAGGUGAUGUU | 47.2 nM | 146 nM | – | – |
| AUAGUUUUUGAGAAGGCAUUUCUUAAGUGAUCUUACUAGUACAUGAGGAUCACCCAUGUUUUGUAUGAGGAUAUCAGUAGGUUG | 33.9 nM | 31.7 nM | – | – |
| CUUGUUUAUGUAGGAUAUGCCUGGCGUGCCUUUGCAGAAGGACAUGAGGAUCACCCAUGUAACAUGAGGCUCCACCUUGUCGCC | 143 nM | 141 nM | – | – |
| GUAUAGAUUACAUGAGGAUCACCCAUGUCAGAACGGGUAAUCAGAAGGUAUUAUUAGAGAAAGGGUAAGGAUAUGAUUUUAUAU | – | – | 598 nM | 389 nM |
| ACAUGAGGAUCACCCAUGUAUACAUAGGAUAUUGAGGAUCAGGGAUGUUUUACAGGAUAUGUCUACAAGAAGGAUGCAAGUACA | – | – | 32.7 nM | 29.1 nM |
| AGCUCCGCUCGAGGAUAUAGCUGCAUGUAGUGUCCUGAGGCACAUGAGGAUCACCCAUGUGUAGGCUAGAAGGCGACGGACAUU | 43.3 nM | 152 nM | – | – |
| UGACCCAUGACAUGAGAUGACAUGAGGAUCACCCAUGUUUACAAGGAUAUGUUGGUCAAAGGUCGGCAGAAGGUGUAAUGGGAU | 49 nM | 128 nM | – | – |
| UGCAGGUGAGGAUAUGCGGGCGAGCUAACAUAAGCAUCGAAGCAGAAGGCACAUGAGGAUCACCCAUGUAGUCC | 18.9 nM | 28 nM | – | – |
| UUUUUUUUUGUGAGGAUAUACUUUUUUUUUUUUUUGUAGAAGGCACAUGAGGAUCACCCAUGUUUUUUUUUCUC | 11.7 nM | 11.3 nM | – | – |
| GGGUACAUCGGAGGAUAUCAUGUAAAUACAUGAGGAUCACCCAUGUCGAUGGAGACAUCGGAGAUUGAGAAGGCCGCUGUACCG | – | – | 176 nM | 9.92 nM |
| GCUUGUGGGCAAGGAUAUCCUACGUUGUUCUGGUUCGUGUCUGUCACAUGAGGAUCACCCAUGUGGGAGAAGGUGCAUUUGGUG | 19.7 nM | 17.1 nM | – | – |

| Sequence | apparent Kd [1] | apparent Kd [2] | apparent Kd [3] | apparent Kd [4] |
| --- | --- | --- | --- | --- |
| GUUAAACAUGAGGAUCACCCAUGUAAGGAUAUGCUGCGGUAGAGAUGAAGUGAAUGCAGCAGAAGGUACAAUUG | 124 nM | 109 nM | – | – |
| AAAACUGAAGGAUAUGCCAGGGUGAGAGCUGGUGACGUUUAACAUGAGGAUCACCCAUGUAGAAGGUCAAAACA | 15.3 nM | 17 nM | – | – |
| GUAGCAUAGACAGGAUAUUCAUAUAAUAAAUAAACAUGAGGAUCACCCAUGUGGCGAAAGCCUUGGGAGAAGGGUCAAUGCUAC | – | – | 1070 nM | 82.1 nM |
| UGGAUCAUGGGAGGAUAUGGGAAGAUACAUGAGGAUCACCCAUGUUUAAGAAUGCCGAGAGGCAACUAGAAGGCCCAUGAUCCU | – | – | 1090 nM | 47.9 nM |
| UAUAAUAUUAUAGGAUAUGGAUACGAUACGUAUCCAGAAGGGUGAUUAUAAUAUAAUCUAUACAUGAGGAUCACCCAUGUUUAU | – | – | 228 nM | 98 nM |
| UACAUUUAACAGAAGGCGUUUAUAUAUAACUUACGAGGAUAUGUAUAACAUGAGGAUCACCCAUGUAACAUGGAGAGAAUAUCU | – | – | 43.1 nM | 26.6 nM |
| CUCUUGUGAGGAUAUCAGUAGUAAAAAAAUAAAAUUACUACUGAGAAGGCACAUGAGGAUCACCCAUGUACCUU | 22.9 nM | 22.7 nM | – | – |
| ACGGCAAUCGCAGGAUAUGGUUACAUGAGGAUCACCCAUGUCUAGGGUCUAAUUAGGUAUAACUACCAGAAGGGCGAAGGCCUA | 53.5 nM | 66 nM | – | – |
| UUCCUACAUGAGGAUCACCCAUGUCAGGAUAUGUAGACGCAAAUUUACGAUUUGCGGAAUAGAAGGGACGUGAC | 24.1 nM | 25.9 nM | – | – |
| UUGGGAUGCAAGAAGGGUGACAUGAGGAUCACCCAUGUGUUGUGAAGUCUCGAGAUUUUAUGACCAUAGGAUAUUGCACCGAAC | – | – | 31.6 nM | 21.6 nM |
| UUGAUGUCAUCAGGAUAUAGUAUUUAAGACAUAUCUUCUUUCAAACAUGAGGAUCACCCAUGUCGCUAGAAGGGAUGAAUGAUU | 16.6 nM | 14.4 nM | – | – |
| AAAAAGUCAGGAUAUGUAGCAAAAGGUGAUCAAAAAAAGCUACAGAAGGGACAUGAGGAUCACCCAUGUAAAAA | 262 nM | 336 nM | – | – |
| CGUAUAUGGGAGAAGGCAUGUUCCAAAGGGCCAUGAGGAUAUCCUAAGUGUACGCUUUGCGACAUGAGGAUCACCCAUGUAGCA | – | – | 8.95 nM | 6.34 nM |
| UUAAUGAUGUAAGGAUAUACAUGAGGAUUUCUCGUAGAAGGUACAAGACAUGAGGAUCACCCAUGUGUCGCUCCGUAGAGCGUA | – | – | 288 nM | 302 nM |
| AACGGGUCAGGAUAUUGUUAGUUUAGUUGUUUGUAUUAGUUCGAGAAGGGACAUGAGGAUCACCCAUGUGGUAA | 66.1 nM | 62 nM | – | – |
| UGAUAGGACAGAGGAUAUACCGAUAGGAGAUACUAUCGACUAGUCCUCACAUGAGGAUCACCCAUGUAGAAGGCUGUCCUAUCU | 22.8 nM | 269 nM | – | – |
| UUGGACGUCGUAGGAUAUGUAGGAUAUUCCUACAUGAGGAUCACCCAUGUUGACAUGGAAGAACGACAGAAGGACGAUGUCCAU | – | – | 130 nM | 7.46 nM |
| UGGUCGGAGACAGGAUAUGUGACUGCAUAGUGCACAGAAGGGUCUACAUGAGGAUCACCCAUGUCACCGAACACCAAACAACAA | – | – | 412 nM | 41.2 nM |
| AAUGGCGUGAUAAUGCUAAUUAAAACAUGAGGAUCACCCAUGUAGGAUAUCCUACCGAAAUGGUAGGAGAAGGACAAGCAAUGA | 44.1 nM | 46.6 nM | – | – |
| CCAGCGUAUGUGAGGAUAUGCUGGUCCUUGGAUCAGCAGAAGGCACAUGAGGAUCACCCAUGUGGAGACGUUGG | 21.8 nM | 102 nM | – | – |
| AAAACAUGAGGAUCACCCAUGUAAAGUUCAAACAAUAUGAGUGAGGAUAUACUGAGUUAGUUAUGGUAGAAGGCACUGGGUACA | – | – | 35 nM | 28.7 nM |
| UGUCGGAGCAGAGGAUAUUACAUGAGGAUCACCCAUGUAUGAACCAAUAGCUGGAACCAGCAAUGUAAGAAGGCUGCUCCGACA | 14.2 nM | 160 nM | – | – |
| CAAAGUGGAGGAUAUACAUGAGGAUCACCCAUGUAAGGACAAUAAAUAAGAAGAAGAAGUAGAAGGCCACUCAA | 31.1 nM | 41.6 nM | – | – |
| AAUUGUCGUGAGGAUAUGUACGUUUUAGUAACGACAGAAGGCAUGACAUGAGGAUCACCCAUGUUGUAAUCUGG | 82 nM | 429 nM | – | – |
| CAUUGACGACAAUUACAUGAGGAUCACCCAUGUUUUGGGAUGCAGGAUAUGUGGUAUAUUAAUUAACAGAAGGGCAAUAAUUUU | – | – | 34.7 nM | – |
| GAUUAACAUGAGGAUCACCCAUGUGUGAAUAUGGGAGGAUAUACGUGGACCGUAGUCCGCGUAGAAGGCCUAAUUG | – | – | 279 nM | 46.1 nM |
| CUGUUUAAAGUGAGGAUAUGAACCUAGAACCAGGAUUAGAAGGCACAUGAGGAUCACCCAUGUGGUUGGUUGGG | 16.6 nM | 16.7 nM | – | – |

Reference: the EternaBench riboswitch data
